Experimental data collected from several papers.
Each line is one published result; the experiments were not run side by side.
Penicillin-binding protein 2X: Penicillin-binding protein 2X (Streptococcus pneumoniae R6, UniProt P59676)
PTGS2: Prostaglandin G/H synthase 2 (PTGS2, Homo sapiens, UniProt P35354)

`COc1cc2c(cc1OC)CN(CCc1ccc(NC(=O)c3cccc4c(=O)c5cccc(OC)c5[nH]c34)cc1)CC2` has a Ki of 0.144 µM (Alpha-1D adrenergic receptor (ADRA1D, Homo sapiens, UniProt P25100); cell-free assay).
The Kd of `Fc1c(F)c(F)c(OCCn2c(CNCC34CC5CC(CC(C5)C3)C4)nc3ccccc32)c(F)c1F` is reported as 70 µM (Penicillin-binding protein 2X; binding, MST).
`C=CCOc1ccc(C(=O)/C=C/c2cccc(F)c2)c(OS(=O)(=O)c2ccc(F)cc2)c1I` gave an IC50 of 18.6 µM (PTGS2; enzyme activity, inhibitor).
With `CCCCC/C=C\C/C=C\C/C=C\C/C=C\CCCC(=O)OC(CO)CO` the Ki was 1 µM (Fatty acid-binding protein 5-ANS (Mus musculus, UniProt Q05816); ligand displacement, fluorescence).
For `COc1ccc2cc3[n+](cc2c1OC)CCc1cc2c(cc1-3)OCO2`, the Kd was roughly 0.652 µM (Zinc finger protein GLI1 (GLI1, Homo sapiens, UniProt P08151); binding, SPR).
The IC50 of `C=CCOc1ccc(C(=O)/C=C/c2ccc(OC)cc2)c(OS(=O)(=O)c2ccc(F)cc2)c1I` is reported as 28.9 µM (PTGS2; enzyme activity, inhibitor).
`CN1CC[C@@]2(C)c3cc(OC(=O)Nc4ccccc4)ccc3N(C)[C@@H]12` has an IC50 of less than 10 µM (Retinal dehydrogenase 2 (ALDH1A2, Homo sapiens, UniProt O94788); enzyme activity, inhibitor, fluorescence; 15 min, pH 7.5).
With `CC(C)(C)CNCc1nc2ccccc2n1CCOc1ccccc1` the Kd was 115 µM (Penicillin-binding protein 2X; binding, MST).
For `Cn1c(=O)n(CCCCN2CCC3(CC2)OCc2ccccc23)c2ccccc21`, the Ki was 0.0141 µM (Sigma non-opioid intracellular receptor 1 (SIGMAR1, Cavia porcellus, UniProt Q60492); ligand displacement, radioligand; cell membranes).
